# Compound activity (PubChem BioAssay)
# AHR act: AHR activators, primary screen, cell-based, luminescence, luciferase reporter, human | Aryl hydrocarbon receptor (Homo sapiens), P35869 | AHR-responsive luciferase reporter cells | activation, % at 5 µM | 320,000 tested, 2.5% active; in the data active = activation above about 47%
# PfM18AAP inh: PfM18AAP inhibitors, malaria aminopeptidase, primary screen, biochemical, QFRET, recombinant enzyme | M18 aspartyl aminopeptidase (Plasmodium falciparum 3D7) | H-Glu-NHMec fluorogenic cleavage | inhibition, % at 7.35 µM | 290,000 tested, 1.2% active;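 active = inhibition above the campaign mean inhibition over all tested compounds plus 3 SD, cut at about 28% in these data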
# FXN GAA850 act: FXN promoter activators, primary screen, cell-based, luciferase luminescence, HEK293 lucGAA850. activation, % at 6 µM. HEK293 lucGAA850 FXN promoter luciferase reporter, 24 h; percent of 10 µM SAHA response. 360,000 tested, 0.56% active;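 active = activation above the average of all compounds screened plus 3 SD, cutoff fixed separately per campaign, cut at about 7.5% in these data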
# HDAC3 inh: HDAC3 deacetylase inhibitors, primary screen, biochemical, fluorescence, cell-free homogeneous; inhibition, % at 8.3 µM; recombinant HDAC3, fluorogenic peptide/trypsin coupled; 320,000 tested, 0.15% active; in the data active = inhibition above about 26%, passing the limit was not always enough
# SENP1 FRET inh: human SENP1 catalytic domain inhibitors, primary screen, biochemical, FRET, uHTS; Sentrin-specific protease 1 (Homo sapiens), Q9P0U3; inhibition, % at 10 µM; AID 624204, 2012; recombinant SENP1 catalytic domain, CyPet-SUMO1-YPet FRET cleavage; 360,000 tested, 0.21% active;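 active = inhibition at least 30% at 10 µM, raw YFP signal under a set limit, fluorescence ratio 0.5 to 1.5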
# Target sequence (Q9P0U3 419-644 limits assumed): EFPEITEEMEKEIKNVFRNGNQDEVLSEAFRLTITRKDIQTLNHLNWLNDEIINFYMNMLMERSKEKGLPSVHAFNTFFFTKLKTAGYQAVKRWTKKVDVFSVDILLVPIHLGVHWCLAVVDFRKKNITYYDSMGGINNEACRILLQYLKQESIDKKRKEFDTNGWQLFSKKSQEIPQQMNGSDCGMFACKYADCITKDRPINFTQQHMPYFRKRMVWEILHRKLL
#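 Test system: hSENP1 catalytic domain, recombinant; Amount: 20 pM final SENP1 enzyme; Medium: Tris pH 8 buffer plus EDTA, NaCl, BME, BSA, NP40, catalase; Schedule: 50 min enzyme reaction, room temperature, light-protected; Technique: FRET fluorescence in CFP and YFP emission channels; Controls: no-enzyme wells low, DMSO-plus-enzyme wells high control.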
# CTSL1 counter: Fasciola hepatica cathepsin L1 inhibitors, primary screen, counter-screen for PFM18AAP inhibitor project, biochemical, QFRET, fluorogenic peptide substrate; recombinant F. hepatica cathepsin L1, Z-Leu-Arg-MCA fluorescence; inhibition, % at 5.96 µM; 300,000 tested, 0.49% active; AID 1906, 2009;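 active = inhibition above the mean of all tested compounds plus 3 SD, set per screening campaign, cut at about 17% in these data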
# A number is an active result; – = inactive; · = not tested or not shown. Only some compounds are listed: those with a hit (about 4.2% of all), similar ones and a draw of the others.
SMILES,AHR act,PfM18AAP inh,FXN GAA850 act,HDAC3 inh,SENP1 FRET inh,CTSL1 counter
CCCCNC(=O)c1cc(-c2ccc(OC)cc2)on1,–,–,–,–,–,–
CCCC(=O)Nc1ccc(S(=O)(=O)Nc2cc(OC)ncn2)cc1,·,–,–,·,–,·
CCN1C(=O)[C@H]2[C@@H](c3ccc(C)cc3)N3C(=O)N(c4ccc(C)cc4)C(=O)[C@@]3(Cc3ccccc3)[C@H]2C1=O,–,–,–,–,–,–
Cc1n(CC(=O)c2ccc(F)cc2)c2ccccc2[n+]1C,–,–,–,–,–,–
COc1ccc(-c2nnc(Nc3nc4c(OC)cccc4s3)o2)cc1,75,–,–,–,–,–
O=C(CC1SC2=NCCN2C1=O)Nc1ccc(Br)cc1 (centres undefined),–,–,–,–,–,–
Cc1cc([N+](=O)[O-])nn1CCCC(=O)N1CCN(c2ccc(F)cc2)CC1,–,–,–,–,–,–
S=c1[nH]nc(COc2ccccc2)n1/N=C/c1ccco1,–,28,–,–,–,–
OC(CN1c2ccccc2Sc2ccccc21)Cn1nnc2ccccc21 (centres undefined),–,–,–,–,–,17
COc1cccc(/C=N/Nc2ncnc3scc(-c4ccccc4)c23)c1OC,53,–,–,–,–,–
Cc1cccc(C(O)c2ncc(-c3ccccc3)[nH]2)c1C (centres undefined),·,·,–,·,–,·
Cc1ccc(NC(=O)c2cc([N+](=O)[O-])ccc2NCc2cccnc2)cc1,74.6,–,–,–,–,–
COc1ccc(S(=O)(=O)Nc2cc(Sc3ncn[nH]3)c(O)c3ccccc23)cc1,·,50,·,·,·,·
CCN(CC(=O)Nc1c(F)cccc1F)C(=O)c1ccc(C2SCCS2)cc1,–,·,–,62,–,–
CC(=O)NCCNc1nc2cc(-c3ccc4c(ccn4C)c3)sc2c(=O)n1C,·,·,–,·,–,·
COc1cc(/C=N/n2c(=S)[nH]nc(C)c2=O)cc([N+](=O)[O-])c1O,–,29,–,–,–,–
Cc1ccc(S(=O)(=O)n2ccc3c(OCCOCCNCc4ccc(F)cc4)cccc32)cc1,–,–,–,–,–,–
COc1ccc(Nc2ncnc3sccc23)cc1,–,–,–,–,–,–
CN1/C(=C/C(=O)c2ccc(Cl)cc2)Sc2cc3c(cc21)OCO3,–,32,–,–,–,–
O=C(NCCCN1CCOCC1)c1cc(-c2ccc(O)cc2)on1,–,–,–,·,–,–
COc1cc(N)ccc1NC(=O)c1cccs1,60,–,–,–,–,–
CCOc1cc(N2CCOCC2)c(OCC)cc1NC(=O)COC(=O)c1cc2ccccc2cc1O,–,–,–,–,–,58
CCc1cc(C(=O)Cc2cnn(-c3ccccc3)c2)c(O)cc1O,–,–,–,–,–,–
C#CCOCCOCCOCCNc1nc(N2CCN(C(=O)CCCCCCCCCCNC(=O)[C@H]([C@@H](C)CC)n3cc(CCCCN=C(N)N)nn3)CC2)nc(N2CCN(C(=O)CCCCCCCCCCNC(=O)[C@H](CCCN=C(N)N)n3cc(C[C@@H](C)CC)nn3)CC2)n1,–,·,·,–,·,–
CCOCCCNC(=O)Cn1cnc2c(cnn2-c2ccc(C)c(C)c2)c1=O,–,–,–,–,–,–
SMILES,AHR act,PfM18AAP inh,FXN GAA850 act,HDAC3 inh,SENP1 FRET inh,CTSL1 counter
O=C(NC1CCc2ccccc21)c1cc(COc2ccc(F)cc2Cl)on1 (centres undefined),–,–,–,–,–,–
O=C(NNC(=S)NC(=O)c1sc2ccccc2c1Cl)c1ccc(Cl)cc1,109.6,–,–,–,–,–
O=C(Oc1ccc2ccc(=O)oc2c1)c1cccs1,–,–,–,30,–,–
CCC1(CC)NC(=O)N(CC(=O)OC(C)C(=O)Nc2ccccc2OC)C1=O (centres undefined),–,·,–,–,–,–
Cc1ccc(N2CCN(c3ccc(NCc4nc5ccccc5n4C)cc3)CC2)cc1,65.9,–,–,–,–,–
COc1ccccc1C(=O)NC(CCSC)C(=O)NCC(c1ccco1)N(C)C (centres undefined),–,–,–,–,–,27
